Experimental data pooled from the literature.
Lines come from different studies, so protocols differ.
Target: Interleukin-1 receptor-associated kinase 1 (IRAK1, Homo sapiens, UniProt P51617)

C#Cc1n[nH]c2c(-c3cn([C@@H](C)c4ccccc4)c(=O)[nH]c3=O)cc(F)cc12
inhibition (enzyme activity; inhibitor; 0.1 µM): -7%

CC(C)(C)c1cc(C=C(C#N)C#N)cc(Br)c1O
remaining activity (enzyme activity; inhibitor; 0.5 µM): 105%

COc1cc(Nc2ncc(F)c(Nc3ccc4c(n3)NC(=O)C(C)(C)O4)n2)cc(OC)c1OC
inhibition (binding; 10 µM): 100%

Cn1cncc1[C@](O)(COc1ccc(C#N)cc1-c1ccc(OC(F)(F)F)cc1)c1ccc(C#N)cc1
remaining binding (cell-free assay; competition with immobilised ligand; 1 µM): 83%

COc1ncccc1-c1cnn2ccc(N3CCN(C(=O)OC(C)C)CC3)nc12
remaining binding (binding; competition with immobilised ligand; 1 µM): 80%

Cc1nn(C)cc1-c1nc2c(N3CCN(Cc4ccc(Cl)cc4)CC3)c(Cl)cnc2[nH]1
remaining binding (binding; competition with immobilised ligand; 1 µM): 56%

Cn1cc(-c2cccc(N3CCc4c(sc5c4CC(C)(C)C5)C3=O)c2CO)cc(Nc2ccncn2)c1=O
inhibition (enzyme activity; inhibitor; 1 µM): -4%

C#Cc1n[nH]c2c(-c3cn(C(C)c4ccccn4)c(=O)[nH]c3=O)cc(F)cc12 (stereo not drawn)
inhibition (enzyme activity; inhibitor; 1 µM): 11.6%

N#CC1(c2ccccn2)CCN(Cc2cc(C(=O)O)c(=O)n3ccccc23)CC1
remaining binding (cell-free assay; competition with immobilised ligand; 1 µM): 77%

Nc1ncc(-c2nc(N3CCOCC3)nc(N3CCOCC3)n2)c(C(F)F)n1
remaining binding (binding; competition with immobilised ligand; 10 µM): 50%

O=c1[nH]c2ccccc2n1C1CCN(Cc2ccc(-c3[nH]c4cc5ncnc5cc4nc3-c3ccccc3)cc2)CC1
remaining signal (cell-free assay; 0.5 µM): 109%

Cn1cc(-c2cc(F)cc(N3CCn4c(cc5c4CCCC5)C3=O)c2CO)cc(Nc2ccc(N3CCN(C4COC4)CC3)cn2)c1=O
inhibition (enzyme activity; inhibitor; 0.1 µM): 2%
